Source: PubChem (The Scripps Research Institute Molecular Screening Center)
Sampled rows, rich in hits. Any-hit rate of the full collection: about 2.7%.
IMP-1 inhibitor: blocks Pseudomonas aeruginosa IMP-1 metallo-beta-lactamase. 0.45% of 290,000 active. inhibition, % at 5.6 µM. purified IMP-1, nitrocefin hydrolysis, epi-absorbance fluorescence;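 active = inhibition above the mean plus 3 SD of all compounds in the same screening run, cut at about 4.5% in these data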;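 also: 0% = IMP-1 with DMSO and 100% = DMSO wells lacking enzyme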
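Assay system: purified recombinant IMP-1 beta-lactamase. Input: IMP-1 0.2 nM before substrate addition. Buffer or medium: Zinc- and detergent-supplemented HEPES buffer, pH 7.1. Schedule: 25 °C, 15 min preincubation, 25 min reaction. Signal: Epi-absorbance fluorescence, 480 nm excitation, 530 nm emission. Evaluation: percent inhibition from optical density relative to buffer-blank wells.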
VIM-2 inhibitor: inhibitors of Pseudomonas aeruginosa VIM-2 metallo-beta-lactamase | inhibition, % at 5.6 µM | 0.89% of 290,000 active | purified VIM-2, nitrocefin hydrolysis, epi-absorbance fluorescence;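 active = inhibition above the mean of all tested compounds plus 3 SD, cutoff set per screening run, cut at about 7.5% in these data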;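 also: red hydrolysis product quenches plate fluorescence so inhibitors raise well fluorescence; 0% = enzyme with DMSO and 100% = DMSO without enzyme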
Fh CTSL1 inh: counter-screen for PFM18AAP inhibitors: inhibitors of F. hepatica cathepsin L1; recombinant F. hepatica cathepsin L1, Z-Leu-Arg-MCA fluorescence; 0.49% of 300,000 active; inhibition, % at 5.96 µM;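 active = inhibition above the mean of all tested compounds plus 3 SD, set per screening campaign, cut at about 17% in these data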;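 also: 0% = plate median of test compound wells and 100% = 1 µM Z-Phe-Ala-diazomethylketone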
PfM18AAP inh: PfM18AAP enzyme inhibition. 1.2% of 290,000 active. AID 1822. inhibition, % at 7.35 µM. recombinant PfM18AAP, H-Glu-NHMec fluorogenic cleavage;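 active = inhibition above the campaign mean inhibition over all tested compounds plus 3 SD, cut at about 28% in these data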;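 also: 0% = plate median of test compound wells and 100% = 2 mM ZnCl2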
Active calls of the source: *; . = no result shown.

SMILES	IMP-1 inhibitor	VIM-2 inhibitor	Fh CTSL1 inh	PfM18AAP inh
O=C1/C(=C/c2cccs2)CCC/C1=C\c1cccs1	5.6*	-2.3	-1.1	26.7
COc1ccc2[nH]c3c(=O)n(CCCCCC(=O)NCCC(C)C)c(=S)[nH]c3c2c1	-3.7	-4.9	-1.4	-7.0
CNNC(=S)Nc1cccc(C(F)(F)F)c1	-3.8	-4.5	-2.3	29.2*
CCNc1ccc(S(=O)(=O)N(C)C)cc1NCC(=O)Nc1ccc(F)c(Cl)c1	-3.5	-0.1	-5.1	13.6
COC(CN(C(=O)CCl)C(C(=O)NC1CCCCC1)c1ccc(Cl)cc1)OC (stereo not given)	-2.0	-1.5	82.5*	-4.0
COc1ccc(S(=O)(=O)Nc2cc3c4c(c2)CCN4C(=O)CC3)cc1OC	.	.	-2.9	.
CC[n+]1c(C)sc2sc3ccccc3c21	-4.5	-1.6	-2.5	60.3*
O=[N+]([O-])c1ccc(O)c(-c2nn[nH]n2)c1	-1.1	-3.8	-1.1	19.5
CCCCn1nnnc1NCc1ccc(N(CC)CC)cc1	-1.9	-4.2	-2.9	31.3*
CCOc1ccc(S(=O)(=O)N2CCC(C(=O)N3CCc4ccccc4C3)CC2)cc1	-1.5	-2.3	0.9	-1.7
CCCCN(CCCC)C(=O)c1sc2nc(N3CCOCC3)c3c(c2c1N)CCCC3	-2.9	-1.0	-3.4	31.5*
CCOC(=O)c1c(NC(=O)C(NCCN(C)C)c2ccccc2)sc2c1CCCC2 (stereo not given)	-3.1	-0.2	0.8	5.0
COc1ccc(C2CC(c3ccc(Cl)cc3)n3nc(N)nc3N2)cc1 (stereo not given)	5.0*	-0.9	-3.5	-1.6
N=c1c(C(=O)NCC2CCCO2)cc2c(=O)n3ccccc3nc2n1Cc1cccnc1 (stereo not given)	-1.2	8.0*	1.5	1.1
COC(CN(C(=O)CCl)C(C(=O)NC1CCCCC1)c1ccccc1C)OC (stereo not given)	-3.6	-8.2	19.5*	-0.6
O=C(Nc1cccc(S(=O)(=O)Nc2ccccc2F)c1)c1ccc2ccccc2n1	-1.7	-1.8	2.9	30.2*
CC(OC(=O)CCCC(=O)Nc1ccccc1)C(=O)c1ccccc1 (stereo not given)	-2.8	-0.2	-36.8	-0.8
Cc1ccc(C(=O)Oc2oc(-c3ccco3)nc2C=Nc2ccc(Cl)cc2)cc1	-2.9	0.2	21.4*	5.6
CC1Sc2ccc(S(=O)(=O)CCC(=O)Nc3ccccn3)cc2NC1=O (stereo not given)	-1.4	-2.0	5.1	29.1*
Cc1nc2sc3c(=O)[nH]nnc3c2c(C)c1Br	0.4	11.0*	-9.7	-9.6
COc1cc(OC)cc(C(=O)c2c(C)c(C#N)c3ccccn23)c1	-2.0	7.8*	.	-1.9
CCN=c1scc(C)n1/N=C/c1cc(Br)c(O)c(OC)c1	-4.4	-3.0	-0.3	35.3*
O=C(CCN1C(=O)/C(=C\c2ccco2)SC1=S)Nc1ccc(C(=O)O)c(O)c1	8.0*	-1.1	0.3	29.8*
Cc1ccc(-c2cc(NC(=O)CCl)n(-c3ccccc3)n2)cc1	-3.5	0.7	75.3*	4.5
CSc1nc(=O)n2cc(C)ccc2n1	-2.9	3.9	-2.3	-8.2
SMILES	IMP-1 inhibitor	VIM-2 inhibitor	Fh CTSL1 inh	PfM18AAP inh
CCn1c(/C=C/c2c[nH]c3ccccc23)nc2ccccc2c1=O	-4.2	-5.6	0.1	-1.5
CCOC(=O)c1[nH]c2ccc(OC)cc2c1NC(=O)c1ccccc1C(=O)O	-1.9	-1.3	-3.2	20.6
CCN(C(=O)CN1CCN(c2ccccc2O)CC1)c1c(N)n(Cc2ccccc2)c(=O)[nH]c1=O	-0.4	-4.2	0.8	28.4*
O=C1c2ccccc2NC(c2ccc(O)cc2)N1/N=C/c1ccc(O)cc1 (stereo not given)	1.2	-0.1	0.1	-6.0
CCCN(CCC)S(=O)(=O)c1ccc(C(=O)Nc2cc3oc4ccccc4c3cc2OC)cc1	-1.6	0.8	0.8	-5.3
O=C(NCc1ccccc1)c1onc(CSc2ccc(F)c(F)c2)c1C(=O)NCc1ccccc1	.	.	1.1	.
Cc1cc(C)n2c(nc3ccccc32)c1C(=O)NN	-2.4	-2.6	0.1	6.9
O=C1NC2(CCCCC2)C(=O)N1Cc1ccc([N+](=O)[O-])cc1	-1.9	-0.6	2.3	-4.3
CC(C)CN1C(=O)c2ccc(NC(=O)Cc3ccccc3)cc2C1=O	-2.5	-2.4	2.0	-1.0
CCOc1ccc(C2CC(c3ccc(OC)cc3)n3ncnc3N2)cc1 (stereo not given)	-3.2	-1.0	18.1*	3.2
NC(=S)N/N=C/c1ccc(-c2cccc([N+](=O)[O-])c2)o1	-0.9	6.4	24.8*	10.8
COc1ccc(/C=C2\SC(c3ccc(C)cc3)=NC2=O)cc1OC	1.0	6.1	-0.5	6.3
CCCCN(CCCC)CCn1cnc2c([nH]c3ccc(OC)cc32)c1=O	-2.5	-3.4	106.7*	1.0
COc1ccc(C2c3[nH]c4ccccc4c3C[C@H]3C(=O)N(c4ccccc4C(=O)N4CCC[C@H]4C(=O)O)C(=O)N23)cc1 (stereo not given in full)	-3.3	-2.2	-1.5	5.2
CCOc1ccc(NC(=S)NNC(=S)Nc2cccc(C(F)(F)F)c2)cc1	-1.6	-3.5	2.0	15.1
CCOC(=O)CSc1ccc(C(=O)Nc2ccc(OC)cc2)cn1	-3.0	-3.9	0.2	0.8
COC(=O)CCC/C=C1/SCC(NC(=O)c2ccccc2)C1O (stereo not given)	-8.0	-2.5	47.9*	-10.7
Cc1ccc(Nc2nc(N)nc(CSc3nc(C)cc(C)n3)n2)cc1	4.9*	0.7	-2.0	3.3
O=C(Nc1nccs1)C1CCCN(S(=O)(=O)c2cccnc2)C1 (stereo not given)	4.8*	-0.1	0.2	-2.1
CCCc1cc(=O)oc2c3c(c(Cl)cc12)OCN(CCCO)C3	10.1*	4.5	-0.2	17.6
O=c1ccsn1Cc1ccccc1	-4.5	-2.7	24.0*	32.7*
C=CCNCCOCCOc1ccc(C)cc1Br	-4.5	1.1	-3.4	3.8
CCOc1cc(-c2nccc3cc(OC)c(OC)cc23)cc(OCC)c1OCC	-0.5	0.3	6.4	2.3
O=C(CCl)N(CCc1ccccc1)CCc1ccccc1	-2.4	-2.5	39.5*	12.2
COc1cccc(NC(=O)C2COc3ccccc3O2)c1 (stereo not given)	0.7	1.3	-3.3	3.8
SMILES	IMP-1 inhibitor	VIM-2 inhibitor	Fh CTSL1 inh	PfM18AAP inh
Cc1ccc(C(=O)O)cc1NS(=O)(=O)c1ccc2ccccc2c1	-2.3	0.5	-5.7	-3.2
COc1cc(/C=C2/C(=O)NN(c3ccc(Cl)cc3)C2=O)cc(Br)c1O	9.7*	-3.8	0.3	9.4
Cc1ccc(S(=O)(=O)N2CCCCC2)cc1NC(=O)CSc1ccc2c(c1)OCCO2	7.1*	0.4	-2.7	-4.2
Cc1ccc(C(=O)N/C(=C/c2ccco2)C(=O)Nc2cccc(C(=O)O)c2)cc1	-0.3	1.4	1.6	30.2*
Cc1ccc(C)c(N2CCN(C(=O)c3cc4c(C)nc5ccccc5c4o3)CC2)c1	-2.7	-2.8	-1.2	-5.4
O=C1OC(/C(=C\Nc2ccc(F)cc2F)[N+](=O)[O-])c2ccccc21 (stereo not given)	-2.2	-2.2	-0.6	47.4*
CCS/C(N)=N/N=C/c1cc(C)ccc1O	-2.9	-6.4	2.9	31.5*
CCOC(=O)c1c(-c2ccco2)csc1NC(=O)COC(=O)c1cnc(C)cn1	.	.	30.8*	.
